ChEMBL document CHEMBL3352048, “Development of 2-(4-oxoquinazolin-3(4H)-yl)acetamide derivatives as novel enoyl-acyl carrier protein reductase (InhA) inhibitors for the treatment of tuberculosis” (Eur J Med Chem, 2014)
In brackets after ≈: the same amount, converted by molar mass.

Experiments:
[1] = test system: Mycobacterium tuberculosis; assay: Antimycobacterial activity against Mycobacterium tuberculosis H37Rv ATCC 27294 after 28 days by two-fold serial dilution assay in presence of […] piperine efflux pump inhibitor; format: functional; conditions: H37Rv ATCC 27294, 672 h
[2] = biological target: T1, Enoyl-[acyl-carrier-protein] reductase [NADH] (Mycobacterium tuberculosis, UniProt P9WGR1); assay: Inhibition of Mycobacterium tuberculosis recombinant InhA expressed in Escherichia coli BL21 (DE3) using 2-trans-decenoyl substrate by spectrophotometry
T1 sequence (P9WGR1 whole entry): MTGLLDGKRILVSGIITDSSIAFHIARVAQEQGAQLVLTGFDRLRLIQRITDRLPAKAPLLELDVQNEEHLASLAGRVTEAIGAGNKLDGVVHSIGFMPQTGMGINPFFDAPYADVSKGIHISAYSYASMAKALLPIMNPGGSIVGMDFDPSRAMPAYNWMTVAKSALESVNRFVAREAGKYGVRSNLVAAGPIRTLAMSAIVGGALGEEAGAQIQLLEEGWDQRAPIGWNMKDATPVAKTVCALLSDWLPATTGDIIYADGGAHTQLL
Procedure, shortened: (§1)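 Recombinant M. tuberculosis InhA was expressed in E. coli and purified. Inhibition was screened as percent inhibition at 10 µM. IC50 values came from dose-response curves of log concentration versus % inhibition.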

[3] = biological target: T2, Enoyl-[acyl-carrier-protein] reductase [NADH] (Mycobacterium tuberculosis) (UniProt P9WGR1); assay: Inhibition of Mycobacterium tuberculosis recombinant InhA expressed in Escherichia coli BL21 (DE3) using 2-trans-decenoyl substrate at 10 uM by spectrophotometry; procedure, shortened: as §1
T2 sequence (whole entry): T1 sequence (P9WGR1 whole entry)

[4] = Cytotoxicity against mouse RAW264.7 cells at 100 uM after 72 hrs by MTT assay; format: cell-based; conditions: read-out: INH
Procedure, shortened: (§2)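 RAW 264.7 mouse leukemic monocyte macrophages were exposed to compound for 72 h, tested at concentrations up to 100 µM. Viability was read as MTT conversion to formazan (CellTiter 96 non-radioactive proliferation assay). Results are reported as percentage inhibition.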

[5] = Cytotoxicity against mouse RAW264.7 cells at 50 uM after 72 hrs by MTT assay; format: cell-based; conditions: read-out: INH; procedure, shortened: as §2
[6] = test system: Mycobacterium tuberculosis; assay: Antimycobacterial activity against Mycobacterium tuberculosis H37Rv ATCC 27294 after 28 days by two-fold serial dilution assay; format: functional; conditions: H37Rv ATCC 27294, 672 h
Procedure, shortened: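 Agar dilution test against M. tuberculosis H37Rv (ATCC27294). Drug concentrations ran from 50 µg/mL to 0.78 µg/mL, tested in duplicate. MIC was taken as the minimum concentration inhibiting growth.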

Question: For `Cc1nc2ccc(Cl)cc2c(=O)n1CC(=O)Nc1ccccc1`, which MIC [1] is on record?
Answer: 2.38 µM

Question: What about the IC50 [2] of the same molecule?
Answer: 3.12 µM

Question: What about the inhibition [3] of the same molecule?
Answer: 88.1%

Question: And the cytotoxicity at 72 h, 100 µM [4]?
Answer: 28.7%

Question: What about the cytotoxicity at 72 h, 50 µM [5] of the same molecule?
Answer: 19.9%

Question: And the MIC [6]?
Answer: 4.76 µM (≈ 1.56 µg/mL)

Question: For `O=C(Cn1cnc2ccccc2c1=O)Nc1nccs1`, which inhibition [3] is on record?
Answer: 31%

Question: For `O=C(Cn1cnc2ccc(Cl)cc2c1=O)NCc1nc2ccc([N+](=O)[O-])cc2s1`, which MIC [1] is on record?
Answer: 30.1 µM

Question: And the inhibition [3]?
Answer: 45.6%

Question: And the cytotoxicity at 72 h, 100 µM [4]?
Answer: 62.8%

Question: What about the cytotoxicity at 72 h, 50 µM [5] of the same molecule?
Answer: 15.8%

Question: What about the MIC [6] of the same molecule?
Answer: 30.1 µM (≈ 12.9 µg/mL)

Question: With `NNC(=O)c1ccncc1` [ISONIAZID] as the molecule, how does the MIC [6] read?
Answer: 0.72 µM (≈ 0.0987 µg/mL)

Question: Which MIC [6] does the source give for `CO[C@H]1/C=C/O[C@@]2(C)Oc3c(C)c(O)c4c(O)c(c(/C=N/N5CCN(C)CC5)c(O)c4c3C2=O)NC(=O)/C(C)=C\C=C\[C@H](C)[C@H](O)[C@@H](C)[C@@H](O)[C@@H](C)[C@H](OC(C)=O)[C@@H]1C` [RIFAMPIN] here?
Answer: 0.15 µM (≈ 0.123 µg/mL)

Question: Which MIC [1] does the source give for `O=C(Cn1cnc2ccc(Cl)cc2c1=O)NCc1ccco1` here?
Answer: 4.91 µM

Question: What about the IC50 [2] of the same molecule?
Answer: 3.12 µM

Question: What about the inhibition [3] of the same molecule?
Answer: 82.4%

Question: What about the cytotoxicity at 72 h, 100 µM [4] of the same molecule?
Answer: 42.5%

Question: And the cytotoxicity at 72 h, 50 µM [5]?
Answer: 30.7%

Question: What about the MIC [6] of the same molecule?
Answer: 4.91 µM (≈ 1.56 µg/mL)

Question: Which results are given for `Cc1nc2ccccc2c(=O)n1CC(=O)NCc1nc2ccc([N+](=O)[O-])cc2s1`?
Answer: IC50 [2]: 6.16 µM; inhibition [3]: 64%; cytotoxicity at 72 h, 100 µM [4]: 37.4%; cytotoxicity at 72 h, 50 µM [5]: 34%; MIC [6]: > 63.2 µM

Question: With `Cc1cccc(NC(=O)Cn2cnc3ccccc3c2=O)c1` as the molecule, how does the inhibition [3] read?
Answer: 14.5%

Question: With `Cc1nc2ccc(Cl)cc2c(=O)n1CC(=O)NCc1nc2ccc([N+](=O)[O-])cc2s1` as the molecule, how does the inhibition [3] read?
Answer: 54.1%

Question: And the cytotoxicity at 72 h, 100 µM [4]?
Answer: 33.7%

Question: And the cytotoxicity at 72 h, 50 µM [5]?
Answer: 28.4%

Question: And the MIC [6]?
Answer: 58.2 µM (≈ 25.8 µg/mL)

Question: For `Cc1nc2ccccc2c(=O)n1CC(=O)NCc1ccco1`, which MIC [1] is on record?
Answer: 42 µM

Question: And the IC50 [2]?
Answer: 6.86 µM

Question: What about the inhibition [3] of the same molecule?
Answer: 70.1%

Question: And the cytotoxicity at 72 h, 100 µM [4]?
Answer: 41.5%

Question: And the cytotoxicity at 72 h, 50 µM [5]?
Answer: 25.5%

Question: And the MIC [6]?
Answer: 84.1 µM (≈ 25 µg/mL)

Question: Which MIC [1] does the source give for `Cc1nc2ccc(Cl)cc2c(=O)n1CC(=O)NCc1cccs1` here?
Answer: 4.48 µM

Question: What about the IC50 [2] of the same molecule?
Answer: 6.76 µM

Question: What about the inhibition [3] of the same molecule?
Answer: 70.2%

Question: And the cytotoxicity at 72 h, 100 µM [4]?
Answer: 51.7%

Question: What about the cytotoxicity at 72 h, 50 µM [5] of the same molecule?
Answer: 47.5%

Question: And the MIC [6]?
Answer: 18 µM (≈ 6.25 µg/mL)

Question: For `CC1COc2c(N3CCN(C)CC3)c(F)cc3c(=O)c(C(=O)O)cn1c23` (stereo not drawn) [OFLOXACIN], which MIC [6] is on record?
Answer: 2.16 µM (≈ 0.781 µg/mL)

Question: Which results are given for `O=C(Cn1cnc2ccccc2c1=O)Nc1cc(C(F)(F)F)ccc1Cl`?
Answer: MIC [1]: 2.04 µM; IC50 [2]: 8.16 µM; inhibition [3]: 58.1%; cytotoxicity at 72 h, 100 µM [4]: 35.6%; cytotoxicity at 72 h, 50 µM [5]: 10.1%; MIC [6]: 8.18 µM (≈ 3.12 µg/mL)

Question: For `O=C(Cn1cnc2ccc(Cl)cc2c1=O)NCc1cccs1`, which MIC [1] is on record?
Answer: 2.33 µM

Question: And the IC50 [2]?
Answer: 7.12 µM

Question: And the inhibition [3]?
Answer: 68.9%

Question: What about the cytotoxicity at 72 h, 100 µM [4] of the same molecule?
Answer: 45.2%

Question: And the cytotoxicity at 72 h, 50 µM [5]?
Answer: 32.4%

Question: And the MIC [6]?
Answer: 9.36 µM (≈ 3.12 µg/mL)

Question: Which results are given for `O=C(Cn1cnc2ccc(Cl)cc2c1=O)Nc1cc(C(F)(F)F)ccc1Cl`?
Answer: MIC [1]: 1.87 µM; IC50 [2]: 4.56 µM; inhibition [3]: 80.1%; cytotoxicity at 72 h, 100 µM [4]: 53.6%; cytotoxicity at 72 h, 50 µM [5]: 48.9%; MIC [6]: 3.74 µM (≈ 1.56 µg/mL)

Question: Which MIC [1] does the source give for `O=C(Cn1cnc2ccccc2c1=O)NCc1ccco1` here?
Answer: 2.75 µM

Question: What about the inhibition [3] of the same molecule?
Answer: 46.1%

Question: And the cytotoxicity at 72 h, 100 µM [4]?
Answer: 13.7%

Question: What about the cytotoxicity at 72 h, 50 µM [5] of the same molecule?
Answer: 1.96%

Question: And the MIC [6]?
Answer: 5.5 µM (≈ 1.56 µg/mL)

Question: For `Cc1nc2ccc(Cl)cc2c(=O)n1CC(=O)NCc1ccco1`, which MIC [1] is on record?
Answer: 1.17 µM

Question: And the IC50 [2]?
Answer: 4.52 µM

Question: And the inhibition [3]?
Answer: 78.1%

Question: What about the cytotoxicity at 72 h, 100 µM [4] of the same molecule?
Answer: 5.37%

Question: And the cytotoxicity at 72 h, 50 µM [5]?
Answer: 3.36%

Question: And the MIC [6]?
Answer: 4.7 µM (≈ 1.56 µg/mL)

Question: For `CC[C@@H](CO)NCCN[C@@H](CC)CO` [ETHAMBUTOL], which MIC [6] is on record?
Answer: 7.64 µM (≈ 1.56 µg/mL)

Question: Which results are given for `O=C(Cn1cnc2ccc(Cl)cc2c1=O)Nc1ccccc1`?
Answer: MIC [1]: 1.24 µM; IC50 [2]: 7.78 µM; inhibition [3]: 58.3%; cytotoxicity at 72 h, 100 µM [4]: 53%; cytotoxicity at 72 h, 50 µM [5]: 3.51%; MIC [6]: 4.97 µM (≈ 1.56 µg/mL)

Question: What does the source list for `Cc1nc2ccccc2c(=O)n1CC(=O)NCc1cccs1`?
Answer: MIC [1]: 4.97 µM; IC50 [2]: 6.01 µM; inhibition [3]: 68.2%; cytotoxicity at 72 h, 100 µM [4]: 38.6%; cytotoxicity at 72 h, 50 µM [5]: 35.6%; MIC [6]: 9.97 µM (≈ 3.12 µg/mL)

Question: Which results are given for `O=C(Cn1cnc2ccccc2c1=O)NCc1cccs1`?
Answer: MIC [1]: 1.3 µM; inhibition [3]: 33.7%; cytotoxicity at 72 h, 100 µM [4]: 41.4%; cytotoxicity at 72 h, 50 µM [5]: 4.38%; MIC [6]: 5.21 µM (≈ 1.56 µg/mL)

Question: For `Cc1nc2ccccc2c(=O)n1CC(=O)Nc1ccccc1`, which MIC [1] is on record?
Answer: 5.31 µM

Question: And the IC50 [2]?
Answer: 8.92 µM

Question: And the inhibition [3]?
Answer: 60.1%

Question: What about the cytotoxicity at 72 h, 100 µM [4] of the same molecule?
Answer: 29.7%

Question: And the cytotoxicity at 72 h, 50 µM [5]?
Answer: 11.2%

Question: What about the MIC [6] of the same molecule?
Answer: 10.7 µM (≈ 3.12 µg/mL)

Question: With `O=C(Cn1cnc2ccccc2c1=O)Nc1cc(Cl)ccc1Cl` as the molecule, how does the inhibition [3] read?
Answer: 16.3%

Question: With `O=C(Cn1cnc2ccccc2c1=O)NCc1nc2ccc([N+](=O)[O-])cc2s1` as the molecule, how does the MIC [1] read?
Answer: 1.02 µM

Question: What about the IC50 [2] of the same molecule?
Answer: 5.12 µM

Question: And the inhibition [3]?
Answer: 72.2%

Question: What about the cytotoxicity at 72 h, 100 µM [4] of the same molecule?
Answer: 50.5%

Question: And the cytotoxicity at 72 h, 50 µM [5]?
Answer: 13.1%

Question: And the MIC [6]?
Answer: 4.09 µM (≈ 1.62 µg/mL)

Question: With `O=C(Cn1cnc2ccccc2c1=O)Nc1ccccc1` as the molecule, how does the MIC [1] read?
Answer: 5.58 µM

Question: And the inhibition [3]?
Answer: 52.1%

Question: What about the cytotoxicity at 72 h, 100 µM [4] of the same molecule?
Answer: 31.1%

Question: What about the cytotoxicity at 72 h, 50 µM [5] of the same molecule?
Answer: 21.2%

Question: And the MIC [6]?
Answer: 11.2 µM (≈ 3.12 µg/mL)
